For orientation: IC50 means the point on the concentration scale where inhibition reaches its midpoint.

This note sets out measurements from ChEMBL document CHEMBL3112575, “N¹,N¹-Dimethyl-N³-(3-(trifluoromethyl)phenethyl)propane-1,3-diamine, a new lead for the treatment of human African trypanosomiasis” (Eur J Med Chem, 2014).

SMILES strings stand for the structures.

The subject of this test is Trypanosoma brucei brucei. Put plainly: Antitrypanosomal activity against bloodstream form of Trypanosoma brucei brucei 427 after 48 hrs by Alamar Blue staining based fluorescence assay. It counts as functional, organism-based. The conditions noted are these: Trypanosoma brucei, 427, 48 h. Summed up: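 Starting inoculum 2×10³ bloodstream-form parasites per well in HMI-9 with 10% FBS, exposed to two-fold serial drug dilutions for 48 h at 37°C, 5% CO₂. Alamar Blue then added, with a further 4 h incubation. Fluorescence read at Ex 544/Em 590. Each plate included drug-free parasite wells and parasite-free, drug-free wells. IC₅₀ from three biological replicates, each the mean of three technical replicates.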
A general note: Alamar Blue is a resazurin reagent that responds to reducing activity.

For `C#CCN(CCCN(C)C)CCc1cc(OC)c(Br)cc1Br`, the IC50 was above 8 µM. In the case of `CN(C)CCCNCc1cc(Br)c(O)c(Br)c1` it was above 8 µM; in that of `COc1c(Br)cc(CNCCCN(C)C)cc1Br`, above 8 µM.

Take `CN(C)CCCNCc1cccc(O)c1`: the IC50 is above 8 µM. The same measure for `CN(C)CCCNCc1ccc(O)cc1`: above 8 µM; for `COc1cccc(CNCCCN(C)C)c1`: above 8 µM; for `COc1ccc(CNCCCN(C)C)cc1`: above 8 µM. In the case of `COc1cc(CCNCCCN(C)C)c(Br)cc1Br` it was 0.3 µM; in that of `COc1ccc(Br)c(CCNCCCN(C)C)c1Br`, 4 µM. The same measure for `COc1ccc(CCNCCCN(C)C)cc1Br`: above 8 µM; for `COc1ccc(Br)cc1CCNCCCN(C)C`: above 8 µM; for `COc1cccc(CCNCCCN(C)C)c1`: above 8 µM. `COc1cc(CCN(CCCN(C)C)C(C)=O)c(Br)cc1Br` returned an IC50 above 8 µM.

In turn, `COc1cc(CCNCCCN)c(Br)cc1Br` had an IC50 of 2 µM. In the case of `COc1cc(CCNCCCO)c(Br)cc1Br` it was above 8 µM; in that of `C#CCNCCc1cc(OC)c(Br)cc1Br`, above 8 µM; in that of `C#CCCNCCc1cc(OC)c(Br)cc1Br`, above 8 µM.

In the case of `COc1cc(CCN2CCCC2)c(Br)cc1Br`, the IC50 is above 8 µM. The same measure for `CN(C)CCCNCCc1ccc2ccccc2c1`: 4 µM; for `CN(C)CCCNCCc1cccs1`: above 8 µM; for `CN(C)CCCNC1Cc2ccccc2C1`: above 8 µM. The same measure for `CN(C)CCCNCCc1ccccc1Br`: above 8 µM; for `CN(C)CCCNCCc1cccc(Br)c1`: above 8 µM; for `CN(C)CCCNCCc1ccc(Br)cc1`: above 8 µM. The compound `CN(C)CCCNCCc1ccccc1F` showed an IC50 above 8 µM. On to `CN(C)CCCNCCc1cccc(F)c1`, for which the IC50 is above 8 µM. The same measure for `CN(C)CCCNCCc1ccc(F)cc1`: above 8 µM. Turning to `CN(C)CCCNCCc1ccccc1Cl`, the IC50 is above 8 µM. The same measure for `CN(C)CCCNCCc1cccc(Cl)c1`: 0.7 µM. The same measure for `CN(C)CCCNCCc1ccc(Cl)cc1`: above 8 µM. In the case of `COc1ccc(CCNCCCN(C)C)cc1Cl` it was above 8 µM. Compound `CN(C)CCCNCCc1ccc(Cl)c(Cl)c1` registered an IC50 above 8 µM. In the case of `CN(C)CCCNCCc1ccc(Cl)cc1Cl` it was above 8 µM.

`CN(C)CCCNCCc1c(Cl)cccc1Cl` yielded an IC50 above 8 µM. The same measure for `CN(C)CCCNCCc1c(F)cccc1Cl`: above 8 µM; for `CN(C)CCCNCCc1cccc(C(F)(F)F)c1`: 0.5 µM; for `CN(C)CCCNCc1c(Br)cc(Br)c(O)c1Br`: above 8 µM. In the case of `COc1c(Br)cc(Br)c(CNCCCN(C)C)c1Br` it was above 8 µM; in that of `CN(C)CCCNCc1cc(O)c(Br)cc1Br`, 2.2 µM; in that of `COc1cc(CNCCCN(C)C)c(Br)cc1Br`, 4.6 µM.
